This is a sample that favours compounds with a hit; in the whole collection about 1.7% have one here.
PP1 inh – PP1-alpha phosphatase inhibitors, primary screen, counter-screen for PP5 inhibitor project, biochemical, fluorescence, OMFP substrate, single point | Serine/threonine-protein phosphatase PP1-alpha catalytic subunit (Homo sapiens), P62136 | purified PP1alpha | inhibition, % at 6.7 µM | 320,000 compounds, 0.9% hits | AID 2235, 2010;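 active = inhibition above the mean inhibition of all tested compounds plus 3 SD, computed separately for each screening campaign, cut at about 15% in these data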
Target sequence (P62136 whole entry, looked up): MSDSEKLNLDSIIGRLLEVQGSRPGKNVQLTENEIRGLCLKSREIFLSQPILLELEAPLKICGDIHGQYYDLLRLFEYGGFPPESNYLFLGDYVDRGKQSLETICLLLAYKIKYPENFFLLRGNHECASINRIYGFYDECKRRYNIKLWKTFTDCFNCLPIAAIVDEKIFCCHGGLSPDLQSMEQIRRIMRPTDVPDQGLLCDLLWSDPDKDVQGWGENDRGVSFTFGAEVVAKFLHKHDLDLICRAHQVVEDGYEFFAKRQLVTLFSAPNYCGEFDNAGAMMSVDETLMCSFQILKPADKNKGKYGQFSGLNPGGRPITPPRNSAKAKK
ZTA counter – counter-screen for EBNA-1 inhibitors: inhibitors of Epstein-Barr virus ZTA; 320,000 compounds, 0.15% hits; P03206; inhibition, % at 11 µM; ZTA-DNA binding, fluorescence polarization; in the data active = inhibition above about 33%
HCV core dimer – inhibitors of HCV core protein dimerization, primary screen, biochemical, TR-FRET, high-throughput; inhibition, % at 5 µM; TR-FRET GST/Flag-core106 dimerization, 1536-well; 300,000 compounds, 0.33% hits; AID 1899, 2009;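 active = inhibition above the mean of all tested compounds plus 3 SD, set per screening campaign, cut at about 45% in these data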
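Material: GST/Flag-tagged HCV core106 proteins. Incubation: 4 h, 22.5 °C incubation. Read-out basis: inhibition (%) from 671 over 617 nm ratio. Measured by: TR-FRET, excitation 340 nm, emission 617 and 671 nm.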
PP5 primary – PP5 phosphatase inhibitors, primary screen, biochemical, fluorescence. inhibition, % at 6.7 µM. purified PP5c, OMFP substrate fluorescence. Serine/threonine-protein phosphatase 5 (Homo sapiens), P53041. 320,000 compounds, 0.18% hits;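 active = inhibition above the campaign's mean inhibition across all tested compounds plus 3 SD, cut at about 9.5% in these data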
EBNA-1 inhibitor – EBNA-1 DNA-binding inhibitors, primary screen, biochemical, fluorescence polarization | inhibition, % at 14.8 µM | 300,000 compounds, 0.34% hits | AID 1950, 2009; in the data active = inhibition above about 28%
EBNA-1 inh conf – EBNA-1 DNA-binding inhibitors, retest, confirmation, biochemical, fluorescence polarization, triplicate; shares compounds with EBNA-1 inhibitor; Recombinant EBNA-1 DBD, Cy5-DNA fluorescence polarization; inhibition, % at 14.8 µM; 830 compounds, 35% hits;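 active = mean inhibition across replicates above a set limit taken from the earlier primary screen, cut at about 28% in these data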
ZTA DNA inh trip – EBV Zta DNA binding inhibitors, counter-screen for EBNA-1 inhibitor project, biochemical, fluorescence polarization, triplicate; Zta-ZRE DNA binding, Cy5 fluorescence polarization; 830 tested, under 10 active; inhibition, % at 11.1 µM; shares compounds with EBNA-1 inhibitor; AID 2328, 2010;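 active = mean inhibition over triplicates above a set limit taken from the primary EBNA-1 screen, cut at about 37% in these data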;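 also: purified full length Zta protein with Cy5 labeled ZRE DNA probe; inhibitors lower polarization by freeing the labeled DNA probe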
Of the large screens only hits and unclear results are named; the others gave an inactive call (follow-up assays come after a bar, where shown).

Cc1ccc(OCC(=O)c2ccc(Cl)s2)c([N+](=O)[O-])n1	HCV core dimer 57
O=C(CNS(=O)(=O)c1c(Cl)cccc1Cl)OCC(=O)c1ccc[nH]1	none
S=C1NCCNC(=S)NCCOCCOCCN1	none
NS(=O)(=O)c1ccc(NC(=O)c2ccc3c(c2)OCO3)cc1	none
O=C(Nc1ccc(Cl)c(Cl)c1)Nc1nccs1	PP1 inh 18
O=C(CN1CCN(S(=O)(=O)c2ccc(F)c(Cl)c2)CC1)N1CCNC1=O	none (no result: HCV core dimer, EBNA-1 inhibitor)
Cc1ccc(S(=O)(=O)N2Cc3ccccc3CC2C(=O)Nc2ccc3c(c2)OCO3)cc1 (stereo not given)	HCV core dimer 54
CCOc1cc(C(=O)OCC(=O)c2c(N)n(C)c(=O)n(C)c2=O)cc(OCC)c1OCC	EBNA-1 inhibitor 76 | EBNA-1 inh conf 61 | ZTA DNA inh trip inactive
Cc1ccc(CNC(=O)COc2ccc(C)nc2[N+](=O)[O-])cc1	none
Cc1ccnc(NS(=O)(=O)c2ccc(NC(=O)c3cc(-c4ccc(Br)cc4)nc4ccccc34)cc2)n1	EBNA-1 inhibitor 32 | EBNA-1 inh conf inactive | ZTA DNA inh trip inactive
CCCCNC(=O)N1CCN(Cc2cccc(F)c2)CC1	none
CCOC(=O)/C=c1\s/c(=C\c2ccc(C(F)(F)F)cc2)c(=O)n1CC(=O)NCc1ccco1	HCV core dimer 54
Cc1oc(-c2ccccc2)nc1C(=O)Nc1nccs1	EBNA-1 inhibitor 52 | EBNA-1 inh conf inactive | ZTA DNA inh trip inactive
NS(=O)(=O)c1ccc(NC(=S)NC(=O)c2ccc3c(c2)OCO3)cc1	EBNA-1 inhibitor 61 | EBNA-1 inh conf 72 | ZTA DNA inh trip inactive
COc1cc(CNCC2CCCO2)ccc1OCC(N)=O (stereo not given)	none
CCN(CC)C(=O)C[n+]1cccc(C(N)=O)c1	none
CC(OCc1ccccc1)C(NC(=O)OC(C)(C)C)C(=O)NCC1CCCO1 (stereo not given)	EBNA-1 inhibitor 46 | EBNA-1 inh conf inactive | ZTA DNA inh trip inactive
CC(=O)/C(=N\Nc1cccc(Cl)c1)Sc1nnc(-c2ccccc2)n1-c1ccccc1	EBNA-1 inhibitor 33 | EBNA-1 inh conf inactive | ZTA DNA inh trip inactive
Cc1ccc(NC(=S)NC(=O)c2ccc(F)cc2)cc1S(=O)(=O)Nc1ccccc1Cl	EBNA-1 inhibitor 28 | EBNA-1 inh conf inactive | ZTA DNA inh trip inactive
COCCN=C1N[C@@H](c2cccc(C(F)(F)F)c2)C(C(=O)OC)=C(C)N1Cc1ccccc1	none
Cc1cc(C(=O)OCC(=O)c2c(N)n(C)c(=O)n(C)c2=O)c(C)n1-c1ccccc1	EBNA-1 inhibitor 41 | EBNA-1 inh conf 82 | ZTA DNA inh trip inactive
Cc1cc(C)c2c(-n3cccc3)c(C(=O)NNS(=O)(=O)c3ccc(Cl)cc3)sc2n1	EBNA-1 inhibitor 30 | EBNA-1 inh conf inactive | ZTA DNA inh trip inactive
Cc1c(C)n(C)c2ccc(C(=O)NCCCN3CCCC3)cc12	none
O=C(CSc1n[nH]c(=O)[nH]c1=O)NC1CC1	EBNA-1 inhibitor 59 | EBNA-1 inh conf inactive | ZTA DNA inh trip inactive
CCOC(=O)/C=C1\SCC(=O)N1Cc1ccc(Br)cc1	none
CCCCN(C(=O)c1cc(-c2ccco2)nc2ccccc12)c1c(N)n(CCCC)c(=O)[nH]c1=O	none
COC(=O)Oc1cncc(C(=O)O)c1	none
C#CCOCCOCCOCCNc1nc(N2CCN(C(=O)[C@H](CCC(=O)O)n3cc(C(N)Cc4ccc(O)cc4)nn3)CC2)nc(N2CCN(C(=O)[C@H](Cc3cc4ccccc4[nH]3)n3cc(C(N)[C@H](C)CC)nn3)CC2)n1 (stereo not given in full)	none
CCN(CC)S(=O)(=O)c1cccc(C(=O)N/N=C/c2cccc(O)c2O)c1	PP1 inh 16
CCc1ccc(C2=NN(CCC(=O)NCc3cccs3)C(=O)CC2)cc1	none
